Screens deposited in PubChem BioAssay by Johns Hopkins Ion Channel Center.
MrgX1 ag – agonists of human MrgX1 receptor, primary screen, HEK293 cells, Fluo-4 calcium flux. Mas-related G-protein coupled receptor member X1 (Homo sapiens), Q96LB2. B-score at 10 µM. 310,000 compounds, 0.44% hits. Fluo-4 calcium fluorescence, agonist mode; active compounds read high;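 active = calcium response B-score plate-corrected fluorescence ratio at least 3 library SD, with starting fluorescence B-score inside 5 SD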
Target sequence (Q96LB2 whole entry, looked up): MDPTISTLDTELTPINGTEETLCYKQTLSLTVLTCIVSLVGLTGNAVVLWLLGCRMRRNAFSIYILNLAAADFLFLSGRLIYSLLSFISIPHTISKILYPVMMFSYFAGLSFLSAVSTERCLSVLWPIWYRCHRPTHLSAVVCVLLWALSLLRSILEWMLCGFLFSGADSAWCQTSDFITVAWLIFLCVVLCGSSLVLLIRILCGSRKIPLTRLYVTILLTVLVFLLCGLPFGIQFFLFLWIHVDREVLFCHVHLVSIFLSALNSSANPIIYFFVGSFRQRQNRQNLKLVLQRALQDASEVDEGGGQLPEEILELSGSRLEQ
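Test system: Stable human MrgX1 HEK293 cell line | Schedule: Overnight plating before 1 h dye loading | Read-out basis: Baseline-normalised fluorescence change ratio, B-scored | Detection: Kinetic calcium dye fluorescence, Fluo-4 NW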
RGS4 pot – RGS4 potentiators or activators, primary screen, cell-based, HEK293 M3R inducible RGS4, calcium flux | AID 463111, 2010 | 310,000 compounds, 0.92% hits | B-score at 10 µM | carbachol calcium flux Fluo4; active compounds read low;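 active = B-score of the integrated calcium signal more than 4 SD below the library mean, with starting fluorescence not abnormally high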;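 note: negative B-score means reduced calcium response which marks RGS4 activation or potentiation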
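Also added: carbachol at ECmax as muscarinic agonist stimulus; Assay system: HEK293 cells with stable M3R and inducible RGS4; Timing: overnight RGS4 induction, 30 min dye load 37 °C, 20 min compound RT; Measured by: Fluo4-AM (2 µM) calcium-flux fluorescence, kinetic read.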
RGS4 block – RGS4 inhibitors, primary screen, cell-based, HEK293 M3R inducible RGS4, calcium flux; 310,000 compounds, 0.45% hits; Fluo-4 calcium flux; active compounds read high; triggered by carbachol at its EC20; AID 463165, 2010; B-score at 10 µM;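 active = B-score, a plate-corrected calcium signal, over three deviations above library mean, with baseline fluorescence within five deviations of library mean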;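 note: RGS4 expression induced by doxycycline in cells with stable M3 receptor; B-score is computed from the integrated fluorescence ratio over baseline after carbachol; higher B-score means a larger calcium signal and so more RGS4 inhibition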
Target sequence (P49798 whole entry, looked up): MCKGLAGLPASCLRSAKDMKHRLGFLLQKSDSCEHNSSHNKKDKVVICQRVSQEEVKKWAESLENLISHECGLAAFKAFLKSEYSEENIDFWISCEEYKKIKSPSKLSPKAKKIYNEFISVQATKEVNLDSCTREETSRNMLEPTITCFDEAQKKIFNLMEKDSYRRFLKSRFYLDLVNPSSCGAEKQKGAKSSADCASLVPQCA
MrgX1 antagonist – antagonists of human MrgX1 receptor, primary screen, HEK293 cells, Fluo-4 calcium flux. Mas-related G-protein coupled receptor member X1 (Homo sapiens), Q96LB2. BAM8-22 antagonism; active compounds read low. B-score at 10 µM. 310,000 compounds, 1.3% hits;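 active = calcium-response B-score plate-corrected more than 3 library SD below zero, starting fluorescence within 5 deviations, no agonist response on first addition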;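 note: peak minus trough fluorescence over baseline after final BAM8-22 challenge near maximal dose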
MrgX1 allo act – positive allosteric modulators of MrgX1, primary screen, HEK293 cells, Fluo-4 calcium flux; AID 588675, 2011; Mas-related G-protein coupled receptor member X1 (Homo sapiens), Q96LB2; 310,000 compounds, 0.63% hits; B-score at 10 µM; FDSS; active compounds read high;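 active = plate-corrected calcium response at least 3 library SD above typical, normal starting fluorescence, not activating the receptor alone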;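 note: compound read alongside a low EC10 to EC30 dose of BAM8-22 agonist; peak minus trough fluorescence over baseline measured at the second addition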
RGS4 block valid – enhanced carbachol calcium response, M3R/RGS4 cells, RGS4 inhibitor project, cell-based, validation screen, HEK293 M3R/RGS4, calcium flux. shares compounds with RGS4 block. calcium response, % at 10 µM. carbachol calcium Fluo-4 fluorescence; carbachol added at its EC20; 0 = buffer wells, 100 = carbachol control. AID 492999, 2010. 1,700 compounds, 65% hits;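 active = duplicate-averaged calcium response above the buffer-only control mean plus 5 SD of those controls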;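 note: integrated fluorescence ratio F max minus min over baseline F0; higher response in RGS4-induced cells means RGS4 inhibition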
M3R Ca ctr – carbachol calcium response in non-induced M3R cells, confirmation, counter-screen for RGS4 inhibitor project, cell-based, HEK293 M3R; shares compounds with RGS4 block; AID 493000, 2010; carbachol calcium Fluo-4; submaximal (EC20) carbachol stimulus; buffer wells 0%, carbachol control wells 100%; activity (percent), % at 10 µM; 1,900 compounds, 20% hits; call rule not given here;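 note: RGS4 induction absent so cells express M3R without RGS4; higher means more calcium signal and flags a non-specific hit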
RGS4 inh ctr2 – signal in non-induced cells without carbachol, RGS4 inhibitor counter-screen. 1,900 compounds, 22% hits. calcium response (agonist-mode artifact), % at 10 µM. shares compounds with RGS4 block. HEK293 M3R/RGS4 non-induced, Fluo-4 calcium, no carbachol; normalised: buffer wells 0%, carbachol wells 100%. AID 493001;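 active = duplicate-averaged calcium rise in uninduced cells above buffer wells' mean plus 5 SD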
Hits are given with their value; i = inactive; nt = not tested or not shown. This is a sample that favours compounds with a hit; in the whole collection about 3.5% have one here.

SMILES	MrgX1 ag	RGS4 pot	RGS4 block	MrgX1 antagonist	MrgX1 allo act	RGS4 block valid	M3R Ca ctr	RGS4 inh ctr2
S=c1[nH]nc(-c2ccncc2)n1/N=C/C(Cl)=C\c1ccccc1	i	i	9.8	i	i	20%	44%	i
Clc1ccc(-c2csc(N/N=C\c3cccnc3)n2)cc1	i	i	i	i	i	nt	65%	i
O=C(Cc1cccs1)N1CCC(c2nc3c(nnn3Cc3ccc(F)cc3)c(=O)[nH]2)CC1	i	i	i	i	i	i	i	i
COC(=O)C(C)Sc1nc2c(cnn2-c2ccc(F)cc2)c(=O)[nH]1 (stereo not given)	i	i	i	i	i	nt	nt	nt
CC12CCC(=O)N1C(C(=O)Nc1nc3ccc(S(C)(=O)=O)cc3s1)CS2 (stereo not given)	i	i	i	i	i	nt	nt	nt
COC(=O)c1ccc(/C=C/C(=O)c2ccc(OC)c(OC)c2)cc1	i	i	8.95	i	i	7.0%	43.5%	i
CC(=N\Nc1ccc(Cl)cc1)/C(=N/O)C(=O)Nc1ccccc1	i	i	5.7	i	i	14%	i	i
NC(=O)c1cc2ccc(O)cc2oc1=Nc1ccccc1	nt	i	i	nt	nt	i	i	i
CCc1ccccc1-n1ncc(C(=O)Nc2ccccc2OC)c1C	i	i	7.41	i	i	i	i	31.5%
CCc1nnc(NC(=O)C2CCC(CNc3c(N4CCC(C)CC4)c(=O)c3=O)CC2)s1 (stereo not given)	i	i	i	i	i	nt	nt	nt
COc1cccc(/C=N/NC(=O)CSc2ccccc2C)c1O	i	i	5.9	i	i	64%	i	i
COc1ccc(/C(C)=N/NC(=O)c2nnn(-c3nonc3N)c2-c2cccs2)cc1OC	i	i	i	i	i	nt	nt	nt
OCC1OC(n2cnc3c(NCCc4ccccc4)ncnc32)C(O)C1O (stereo not given)	i	i	6.44	i	i	29.0%	67.5%	i
CCSc1nc(N)c(C#N)c(-c2ccco2)c1C#N	i	i	6.5	i	i	7.0%	i	i
CC(C)C(=O)N1CCN(c2nc(-c3ccc(Cl)cc3)cs2)CC1	i	i	5.5	i	i	18%	i	i
CC1=C/C(=N\NC(=S)Nc2cccnc2)CC(C)(C)C1	nt	i	i	nt	nt	nt	nt	nt
CCOc1cc(/C=C\c2[nH]c(=O)[nH]c(=O)c2[N+](=O)[O-])ccc1OC(C)CC (stereo not given)	i	i	i	i	i	nt	i	50%
Cc1ccccc1NC(=O)COC(=O)c1c[nH]c(=O)[nH]c1=O	i	i	i	i	i	nt	nt	nt
COC(=O)c1sc(N2C(=O)C(=O)/C(=C(/O)c3ccccc3)C2c2ccco2)nc1C (stereo not given)	i	i	i	i	i	i	i	i
CCn1c2ccccc2c2cc(/C=N/NC(=O)c3cc(O)cc(O)c3)ccc21	i	i	8.96	i	i	42.5%	31.0%	i
COC(=O)Cc1[nH]nc2c1C1(C(=O)N(Cc3ccccc3)c3ccccc31)C(C#N)=C(N)O2 (stereo not given)	i	i	i	i	i	nt	i	i
CCOC(=O)N1CCN(C(=O)CSCC(=O)Nc2nc(-c3ccc(Cl)s3)cs2)CC1	i	i	i	i	i	i	i	i
CCOC(=O)[C@@H]1[C@H]2COc3cc(OC)ccc3[C@@H]2N2C(=O)N(c3cccc(Cl)c3)C(=O)[C@]12C	i	i	i	i	i	i	i	i
COc1ccc(C(=O)NC(C)(C)C)cc1S(=O)(=O)N1CCCC1	i	i	i	i	i	nt	nt	nt
Cc1ccc(NC(=O)C2C3CCC(O3)C2C(=O)O)c(Br)c1 (stereo not given)	i	i	i	i	i	nt	nt	nt
SMILES	MrgX1 ag	RGS4 pot	RGS4 block	MrgX1 antagonist	MrgX1 allo act	RGS4 block valid	M3R Ca ctr	RGS4 inh ctr2
O=c1[nH]c(/C=C/c2ccccc2)c([N+](=O)[O-])c(=O)[nH]1	i	i	5.7	i	i	22%	i	i
O=C(/C=C/c1cccnc1)c1cc(F)ccc1O	i	i	5	i	i	22%	72%	i
Nc1nc(Nc2ccccc2)nc2ccccc12	i	i	i	i	i	nt	nt	nt
CCOC(=O)[C@@H]1[C@H]2COc3cc(OC)ccc3[C@@H]2N2C(=O)N(c3cccc(Cl)c3)C(=O)[C@@]12C	i	i	i	i	i	i	i	i
NC(=O)CC(NC(=O)Cc1ccc(Cl)cc1)c1ccc(NC2CCN(Cc3ccccc3)CC2)c([N+](=O)[O-])c1 (stereo not given)	i	i	i	i	i	i	i	i
CN(C)c1ccc(CC(=O)c2nc3ccccc3s2)cc1	i	i	i	i	i	nt	nt	nt
S=C(Nc1ccccc1Cl)N(Cc1ccccc1)Cc1ccccn1	i	i	i	i	i	nt	nt	nt
COc1cc(/C=C2/C(=O)NN(c3cccc(F)c3)C2=O)ccc1OC(=O)c1ccco1	i	i	i	i	i	nt	i	i
Cc1cc(N(CCO)CCO)ccc1N=Nc1cc(F)ccc1F	i	i	7.3	i	i	18%	41%	i
CCN(CC)c1ccc(/C=N\N2CCN(Cc3ccc(C)cc3)CC2)cc1	i	i	i	i	i	i	i	i
O=C(Nc1ccccc1)c1ccccc1NC(=O)C1CCCCC1	i	i	i	i	i	nt	nt	nt
COc1ccccc1NC(=S)N(Cc1ccccc1)Cc1cccnc1	i	i	i	i	i	nt	nt	nt
O=C/C=C/c1coc2ccc3ccccc3c2c1=O	i	i	15	i	i	13%	36%	i
CCN(C(=O)CSc1nnnn1-c1ccccc1)C1CCS(=O)(=O)C1 (stereo not given)	i	i	i	i	i	nt	nt	nt
COc1ccc2c(c1OC)C(=O)OC2Nc1nc(-c2ccc(-c3ccccc3)cc2)cs1 (stereo not given)	i	i	i	i	i	i	i	8.0%
COc1cccc(C(=O)O/N=C(\N)c2ccc(C)cc2)c1	i	i	i	i	i	nt	nt	nt
COC(=O)c1c(NC(=O)c2ccco2)sc(C(=O)Nc2ccc(F)cc2)c1C	i	i	i	i	i	nt	nt	nt
CCn1nnc(-c2ccc(N)cc2)n1	i	i	i	i	i	nt	nt	nt
CC(=O)Nc1ccc2c(c1)nc(CCNC(=O)c1ccco1)n2C	i	i	i	i	i	i	i	i
